Assay outcomes (PubChem)
CHOP inhibitor – CHOP inhibition in unfolded protein response. CHO-K1 CHOP-promoter luciferase, tunicamycin-induced, 15-18 h. inhibition, % at 10 µM. 220,000 compounds, 3.8% hits;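 active = compounds that reduced the stress-induced luciferase reporter signal by more than about 70% of percent inhibition, limit read from the data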;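 also: 0% = tunicamycin plus vehicle and 100% = wells without tunicamycin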
UPR CHOP act – activators of apoptotic arm of unfolded protein response (CHOP) | 330,000 compounds, 0.34% hits | CHO-CHOP luciferase reporter, UPR activation, luminescence; percent of tunicamycin response over DMSO baseline | AID 449763 | activation, % at 10 µM;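 active = at 10 µM dose, activation of 40% or more, normalized to positive control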;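 also: 100% = tunicamycin at 10 µg/mL and 0% = DMSO alone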
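Material: CHO-CHOP cells, stable luciferase reporter of PERK-eIF2a-CHOP signalling; quantity: 500 reporter cells seeded per well; buffer or medium: F12 medium containing 10% fetal bovine serum; compound: one dose, 10 µM in 0.5% DMSO; incubation: 6 h compound treatment, 37 °C; measured by: Steady-Glo luciferase luminescence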
Dynein cargo inh – blocks dynein driven cargo transport along microtubules | 220,000 compounds, 0.47% hits | AID 1381 | z-score, hits read low | 3617.4 mouse cells, GR-EGFP nuclear translocation imaging; test concentration mostly 20 µM; stimulated with dexamethasone, 1 µM; stronger effect = lower value;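 active = plate z-score of nuclear minus cytoplasmic receptor signal below a set negative limit, without overly bright fluorescence or cell loss, cut at about -3.5 in these data, passing the limit was not always enough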;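 also: z-score of nuclear minus cytoplasmic ring GR-EGFP intensity difference per well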
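medium = tetracycline-free induction medium containing charcoal-stripped FBS | probe or stimulus = dexamethasone, 1.0 µM final | timing = 48 h induction, then 1 h compound, then 30 min agonist, 37 °C | detection = automated 10x imaging of fixed Hoechst-stained cells | read-out basis = nuclear versus cytoplasmic GR-EGFP signal, averaged per well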
UPR XBP1 act – adaptive UPR (XBP1) activation. CHO-XBP1 luciferase reporter, IRE1-XBP1 UPR activation, luminescence; percent of tunicamycin response, DMSO as zero. activation, % at 20 µM. 330,000 compounds, 0.33% hits;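 active = versus positive control, 20 µM dose yields 30% or more activation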;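 also: 100% = tunicamycin at 10 µg/mL and 0% = DMSO only wells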
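Assay system: CHO-XBP1 luciferase reporter cells; Schedule: 6 h treatment, 37 °C; Detection: glow luminescence from Steady-Glo reagent; Benchmarks: high control tunicamycin 10 µg/mL final, low control DMSO vehicle only.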
pCIP destab – p/CIP protein destabilization; F442A p/CIP-EGFP cells, EGFP fluorescence, 16 h; decrease of EGFP signal, % at 10 µM; 290,000 compounds, 0.01% hits;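 active = EGFP signal decrease of at least 30% at 10 µM or well 3 SD below plate mean, unless failing retest; inactive = the rest, including hits failing retest or dose response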
Target sequence (Q05BA5 1-1403): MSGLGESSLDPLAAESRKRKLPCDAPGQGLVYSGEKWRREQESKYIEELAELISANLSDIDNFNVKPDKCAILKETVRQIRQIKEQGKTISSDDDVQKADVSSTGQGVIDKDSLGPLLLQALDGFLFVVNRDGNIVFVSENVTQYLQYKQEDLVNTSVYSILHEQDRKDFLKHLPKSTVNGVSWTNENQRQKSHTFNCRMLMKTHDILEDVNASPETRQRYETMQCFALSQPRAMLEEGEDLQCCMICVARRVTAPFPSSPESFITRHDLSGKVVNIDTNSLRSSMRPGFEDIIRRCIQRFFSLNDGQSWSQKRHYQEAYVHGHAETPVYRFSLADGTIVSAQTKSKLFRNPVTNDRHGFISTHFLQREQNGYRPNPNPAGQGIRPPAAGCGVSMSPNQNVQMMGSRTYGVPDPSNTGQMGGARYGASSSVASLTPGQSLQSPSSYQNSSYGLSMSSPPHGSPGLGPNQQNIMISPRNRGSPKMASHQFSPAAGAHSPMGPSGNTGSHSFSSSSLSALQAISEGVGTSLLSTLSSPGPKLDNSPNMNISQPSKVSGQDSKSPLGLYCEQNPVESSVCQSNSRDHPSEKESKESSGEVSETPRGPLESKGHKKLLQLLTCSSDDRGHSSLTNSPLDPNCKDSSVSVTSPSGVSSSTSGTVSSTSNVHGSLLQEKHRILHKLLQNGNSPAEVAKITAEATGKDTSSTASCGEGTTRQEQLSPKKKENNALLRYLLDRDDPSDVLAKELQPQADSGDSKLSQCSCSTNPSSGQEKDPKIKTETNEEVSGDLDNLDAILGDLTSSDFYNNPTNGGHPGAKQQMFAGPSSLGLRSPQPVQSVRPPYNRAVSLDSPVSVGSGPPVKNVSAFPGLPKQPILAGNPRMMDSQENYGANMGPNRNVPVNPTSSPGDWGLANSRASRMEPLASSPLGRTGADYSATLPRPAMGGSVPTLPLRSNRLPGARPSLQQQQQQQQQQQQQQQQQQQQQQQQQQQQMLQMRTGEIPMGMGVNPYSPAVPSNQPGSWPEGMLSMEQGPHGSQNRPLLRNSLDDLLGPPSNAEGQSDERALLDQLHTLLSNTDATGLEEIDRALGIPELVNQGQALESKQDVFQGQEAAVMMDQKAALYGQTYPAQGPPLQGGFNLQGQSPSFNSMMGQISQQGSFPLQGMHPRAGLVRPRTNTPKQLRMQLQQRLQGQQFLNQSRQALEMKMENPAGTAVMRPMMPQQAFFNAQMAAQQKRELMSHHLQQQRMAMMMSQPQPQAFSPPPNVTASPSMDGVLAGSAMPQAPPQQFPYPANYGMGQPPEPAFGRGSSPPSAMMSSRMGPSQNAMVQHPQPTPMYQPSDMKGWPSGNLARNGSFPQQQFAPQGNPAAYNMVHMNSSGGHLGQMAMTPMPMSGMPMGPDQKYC
B2AR ag – human beta-2 adrenergic receptor agonism by FAP | P07550 | AID 504454 | response, % (test concentration not listed) | Am2.2-beta2AR cells, FAP receptor internalization, flow cytometry | 340,000 compounds, 0.43% hits;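 active = response above a set limit, near 3 SD of response in nonfluorescent compounds, cut at about 42% in these data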
CHOP UPR conf – apoptotic UPR (CHOP) activation, confirmed | shares compounds with UPR CHOP act | CHO-CHOP cells, CHOP-luciferase reporter luminescence; percent of tunicamycin response, DMSO as zero | activation, % at 10 µM | 1,000 compounds, 64% hits | AID 463112; in the data active = activation above about 33%;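 also: 0% = DMSO wells and 100% = tunicamycin 10 µg/mL wells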
UPR XBP1 confirm – confirmation of adaptive unfolded protein response (XBP1) activators | shares compounds with UPR XBP1 act | CHO-XBP1 IRE1-XBP1 luciferase reporter, luminescence | activation, % at 20 µM | 1,000 compounds, 63% hits | AID 485299;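 active = reporter signal at least 30% of the positive control's activation in two or more of four replicate wells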;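 also: plate controls were DMSO negative control for no effect and tunicamycin 10 µg/mL positive control for full effect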
Beta2AR ag CP1 – agonists of human beta-2 adrenergic receptor; shares compounds with B2AR ag; Am2.2-beta2AR cells, FAP surface receptor, flow cytometry; stronger effect = lower value; percent response (surface receptor), % at 10 µM; 1,100 compounds, 25% hits; AID 540358;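 active = surface receptor percent response at or below 58%, roughly 3 SD from nonfluorescent compounds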
FAP fluor counter – fluorescence artifact in beta-2AR agonist FAP counterscreen; 1,100 tested, under 10 active; shares compounds with B2AR ag; Am2.2 cells, FAP fluorogen flow cytometry; stronger effect = lower value; calls only at 10 µM;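 active = percent response below a set limit in fluorescence channel 1 and below 50% in channel 8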
* = called active by the depositor; i = inactive; nt = no result given. Many of the other results were omitted from the sample, so hits are more common in it than they were.

SMILES	CHOP inhibitor	UPR CHOP act	Dynein cargo inh	UPR XBP1 act	pCIP destab	B2AR ag	CHOP UPR conf	UPR XBP1 confirm	others
O=C(CC1SC(=NCc2ccccc2)NC1=O)Nc1ccccc1 (stereo unspecified)	-30	1	2.1	-1	-9	-11	nt	nt
O=C(NCCc1ccccc1)c1coc(=O)c(Br)c1	nt	105*	nt	-8	-10	16	73*	nt
CC(C)(C)NC(=O)CCSc1nnc(-c2ccco2)o1	-9	3	0.28	1	7	-3	nt	nt
Cc1ccc(-c2cc(-c3ccccc3Cl)c(C#N)c(N)n2)o1	59	-1	-1.5	-3	-1	-8	nt	nt
COc1cccc(-n2c(SCC(=O)N3CCc4ccccc43)nnc2-c2c[nH]c3ccccc23)c1	90*	102*	-1	336*	6	-7	43*	229*
COC(=O)C1=C(C)N(c2ccc(C)c(C)c2)/C(=C/c2ccco2)C1=O	0	68*	0.68	14	3	-2	47*	nt
O=C(Oc1cc2oc(=O)c3c(c2cc1Cl)CCCC3)c1ccco1	57	0	-0.35	1	-7	1	nt	nt
N#Cc1ccc(N/N=C/c2cn(-c3ccccc3)nc2-c2ccccc2)c([N+](=O)[O-])c1	83*	107*	-0.72	43*	5	-12	108*	122*
Cc1ccc2oc(Nc3nc(-c4ccccc4)cc(=O)[nH]3)nc2c1	101*	364*	-0.85	28	-5	nt	423*	nt
C/C(=N\NC(=O)c1cc(O)ccc1O)c1cccc(NC(=O)c2cccc(Cl)c2)c1	nt	7	nt	-2	-12	5	nt	nt
COc1cc(/C=C/C(=O)c2ccc3c(c2)OCCO3)cc(Br)c1OCC(=O)N(C)C	nt	135*	nt	13	-26	10	272*	nt
O=C(CCN1C(=O)/C(=C\c2ccccc2F)SC1=S)N1CCCCC1	nt	43*	nt	-6	-3	2	37*	nt
CCOc1ccc(S(=O)(=O)n2cc(-c3ccccc3)c(N)n2)cc1	14	1	-0.48	3	-9	0	nt	nt
Cc1ccc(S(=O)(=O)Nc2cccc3cccnc23)c([N+](=O)[O-])c1	nt	404*	nt	-4	-6	13	743*	nt
Cn1nc(C(F)(F)F)c(/C=N/OC(=O)c2ccccc2)c1SCc1ccccc1Cl	2	52*	-0.31	91*	12	8	100*	115*
O=C(N/N=C/c1ccc(O)c(O)c1)c1cc(-c2ccccc2)nc2ccccc12	nt	99*	nt	34*	5	-4	25	nt
CCN(CC)c1ccc(C(=O)OCc2cc(=O)oc3cc(O)ccc23)cc1	51	54*	3.8	78*	-3	29	22	nt
Cc1ccc(N=CC2=C(O)CC(c3ccccc3Cl)CC2=O)cc1 (stereo unspecified)	3	1	-0.37	4	-20	-4	nt	nt
Clc1ccc(-n2nnnc2Sc2ncnc3sccc23)cc1	nt	89*	-0.92	-9	nt	54*	112*	nt	Beta2AR ag CP1=35*;FAP fluor counter=i
Cc1ccc2cccc(NS(=O)(=O)c3ccccc3)c2n1	nt	446*	nt	0	-39	nt	94*	nt	Beta2AR ag CP1=119;FAP fluor counter=i
COc1ccc(NC(=O)c2nc(S(=O)(=O)Cc3cccc(C)c3)ncc2Cl)c(OC)c1	nt	61*	nt	-5	-24	7	296*	nt
CCOC(=O)c1cnc(-n2nc(C)cc2C)nc1NC1CCCC1	27	64*	0.99	19	3	-5	20	nt
COc1ccc(N2C(=O)CSC23C(=O)N2CCCc4cccc3c42)cc1 (stereo unspecified)	-2	1	0.039	0	-1	7	nt	nt
O=S(=O)(Nc1cccc2cccnc12)c1ccccc1	nt	368*	nt	-9	1	46*	58*	nt	Beta2AR ag CP1=90;FAP fluor counter=i
CC1=C(C(=O)OCc2ccccc2)C(c2ccc([N+](=O)[O-])cc2)NC(=O)N1CCCC(=O)O (stereo unspecified)	nt	1	nt	53*	9	2	nt	-1
SMILES	CHOP inhibitor	UPR CHOP act	Dynein cargo inh	UPR XBP1 act	pCIP destab	B2AR ag	CHOP UPR conf	UPR XBP1 confirm	others
Cc1ccc(C)c(NS(=O)(=O)c2cc(C(=O)NCCSC3CCCCC3)ccc2C)c1	70	-2	0.53	-3	0	3	nt	nt
Cc1cc(NC(=O)CSc2nc(-c3ccco3)cc(C(F)(F)F)n2)no1	nt	-1	0.03	23	-7	-4	nt	nt
COc1ccc(C(CCNCc2ccc(OC)c(OC)c2)c2ccc(F)cc2)cc1 (stereo unspecified)	17	0	-0.93	0	-2	-7	nt	nt	Beta2AR ag CP1=111;FAP fluor counter=i
COc1ccc(CCNC[C@@H](O)c2ccc(O)cc2)cc1OC	-14	nt	nt	nt	nt	nt	nt	nt
CC(C)(C)c1nn2cnnc2n(/N=C/c2ccc(O)cc2)c1=O	7	0	0.43	-1	2	-12	nt	nt
O=C(c1ccc([N+](=O)[O-])s1)N1CCN(c2ccc(C(F)(F)F)cn2)CC1	nt	1	nt	3	-20	84*	nt	nt	Beta2AR ag CP1=109;FAP fluor counter=i
Cc1ccc(NC(=O)CSc2ccc3nnc(CCNC(=O)c4ccccc4)n3n2)c(C)c1	-10	0	0.46	2	3	62*	nt	nt	Beta2AR ag CP1=111;FAP fluor counter=i
COC(=O)c1ccccc1NC(=O)Cn1nnc(-c2ccc(OC)cc2)n1	23	0	0.034	2	-11	-12	nt	nt	Beta2AR ag CP1=94;FAP fluor counter=i
Cc1ccc(-c2nc(NC(=O)c3nn(C)cc3[N+](=O)[O-])sc2C)cc1C	38	65*	-2.1	13	-11	80*	68*	nt	Beta2AR ag CP1=48*;FAP fluor counter=i
c1ccc(Oc2c3ccccc3nc3ccccc23)cc1	-29	6	-0.49	63*	6	nt	nt	67*
CC(Cc1ccc(O)c(O)c1)C(C)Cc1ccc(O)c(O)c1 (stereo unspecified)	nt	83*	nt	-2	nt	nt	23	nt
Cc1ccc(N2CC(C(=O)Nc3ccc4c(c3)OCO4)CC2=O)cc1C (stereo unspecified)	nt	4	nt	4	-11	2	nt	nt
Cc1ccc(C(=O)NCCCn2ccnc2)cn1	-8	-2	-0.015	-3	-3	-1	nt	nt
